The test system of assay [1] is MCF7. Briefly: Antiproliferative activity against human MCF7 cells. The class given is functional, cell-based. In short, it runs like this:
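MCF-7 cells grown in IMEM with 5% FBS and penicillin/streptomycin at 37 °C, 5% CO2, plated in 96-well plates with compounds in DMSO at five concentrations. After 2 days, glutaraldehyde-fixed, crystal violet-stained, dye solubilised in Triton X-100, A560 minus A405 read. % growth relative to day-0 and DMSO wells; IC50 read graphically from dose–response curve, triplicate.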

In assay [2] the test system is Streptomyces. Briefly: Antibacterial activity against Streptomyces 85E assessed as clear zone at 20 ug/disk after 30 hrs by hyphae formation inhibition assay. To be noted: read-out: IZ. The assay is classed as functional. In a few lines:
(§1)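 Mycelial fragments spread on minimal medium ISP 4 agar to form a lawn; compound-impregnated 6 mm paper disks placed on surface; incubated 30 h at 30 °C. Zone diameter recorded as clear (growth and sporulation inhibited) or bald (substrate hyphae without aerial hyphae); >9 mm counted active. Stocks in DMSO or methanol; solvent negative control, surfactin positive control.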

Assay [3] concerns Streptomyces. Briefly: Antibacterial activity against Streptomyces 85E assessed as clear zone at 10 ug/disk after 30 hrs by hyphae formation inhibition assay. Conditions: read-out: IZ. The class given is functional. In short, it runs like this:
as §1

Assay [4] relates to Streptomyces. Briefly: Antibacterial activity against Streptomyces 85E assessed as clear zone at 5 ug/disk after 30 hrs by hyphae formation inhibition assay. The assay is classed as functional. To be noted: read-out: IZ. In short, it runs like this: as §1
In assay [5] the test system is Streptomyces. Briefly: Antibacterial activity against Streptomyces 85E assessed as clear zone at 2.5 ug/disk after 30 hrs by hyphae formation inhibition assay. The class given is functional. To be noted: read-out: IZ. In a few lines: as §1
Assay [6] concerns Streptomyces. Briefly: Antibacterial activity against Streptomyces 85E assessed as bald phenotype at 5 ug/disk after 30 hrs by hyphae formation inhibition assay. The class given is functional. To be noted: read-out: IZ. In a few lines: as §1
Assay [7] relates to Streptomyces. Briefly: Antibacterial activity against Streptomyces 85E assessed as bald phenotype at 2.5 ug/disk after 30 hrs by hyphae formation inhibition assay. The class given is functional. Conditions: read-out: IZ. In short, it runs like this:
as §1

Assay [8] deals with Streptomyces. Briefly: Antibacterial activity against Streptomyces 85E assessed as bald phenotype at 10 ug/disk after 30 hrs by hyphae formation inhibition assay. The class given is functional. To be noted: read-out: IZ. In short, it runs like this: as §1
For assay [9], the system named is Streptomyces. Briefly: Antibacterial activity against Streptomyces 85E assessed as bald phenotype at 20 ug/disk after 30 hrs by hyphae formation inhibition assay. The class given is functional. To be noted: read-out: IZ. In short, it runs like this:
as §1

Assay [10] has as its system MCF7. Briefly: Cell cycle arrest in human MCF7 cells by accumulation at G1 phase at 10 uM by flow cytometry. The class given is functional, cell-based. In short, it runs like this: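 MCF-7 cells, 1 × 10^5 per well, held 2 days in serum-free, antibiotic-free, phenol red-free IMEM to induce G1 arrest. Compound or DMSO added 30 min before FBS to 5% final; serum-free wells as negative controls; U0126 50 µM comparator. After 24 h, cells fixed in ice-cold 80% ethanol, propidium iodide stained, phases measured by flow cytometry; n = 3.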
For orientation: Flow cytometry measures light scatter and fluorescence of single cells or particles in a stream.

In assay [11] the test system is MCF7. Briefly: Cytotoxicity against human MCF7 cells at >10 uM. The assay is classed as functional, cell-based.

This passage reports IC50, zone of inhibition and Activity results from ChEMBL document CHEMBL1144761, “Bioactive polybrominated diphenyl ethers from the marine sponge Dysidea sp” (J Nat Prod, 2008).

The source made the active and inactive calls. No cut-off for these calls is given here.

As usually defined, the IC50 is the concentration that gives 50% inhibition.

As for `Oc1c(Br)c(Br)cc(Br)c1Oc1ccccc1Br`, the 50% inhibitory concentration (IC50) in the assay with MCF7 [1] came to 6.96 µM. Further, in the assay with Streptomyces [2], the zone of inhibition at 20 µg/disc amounted to 20 mm. In the assay on Streptomyces [3], the zone of inhibition at 10 µg/disc worked out at 18 mm. In the assay with Streptomyces [4], the zone of inhibition at 5 µg/disc worked out at 13 mm. Also, the zone of inhibition at 2.5 µg/disc in the assay with Streptomyces [5] stood at 12 mm.
On to `Oc1c(Br)ccc(Br)c1Oc1ccc(Br)cc1Br`, for which the zone of inhibition at 5 µg/disc with Streptomyces [6] turned out to be 11 mm. The zone of inhibition at 2.5 µg/disc in the assay on Streptomyces [7] worked out at 10 mm. The compound further registered a concentration for half-maximal inhibition (IC50) with MCF7 [1] of 6.89 µM. In addition, the zone of inhibition at 20 µg/disc with Streptomyces [2] is 14 mm. For the same compound, the zone of inhibition at 10 µg/disc in the assay on Streptomyces [3] worked out at 13 mm.
`Oc1c(Br)cc(Br)cc1Oc1ccc(Br)cc1Br`: the zone of inhibition at 10 µg/disc in the assay on Streptomyces [8] amounted to 13 mm. Also, the zone of inhibition at 5 µg/disc with Streptomyces [6] stood at 12 mm. Also, the zone of inhibition at 2.5 µg/disc with Streptomyces [7] is 10 mm. Also, the IC50 with MCF7 [1] turned out to be 8.9 µM. For the same compound, the zone of inhibition at 20 µg/disc with Streptomyces [2] is 13 mm.
Regarding `Oc1c(Br)cc(Br)c(Br)c1Oc1ccc(Br)cc1Br`, the zone of inhibition at 10 µg/disc with Streptomyces [8] stood at 2 mm; in the assay on Streptomyces [3] it was 12 mm. Besides, the zone of inhibition at 5 µg/disc in the assay on Streptomyces [6] was determined as 15 mm. The zone of inhibition at 2.5 µg/disc in the assay on Streptomyces [7] was determined as 13 mm. In addition, the IC50 in the assay with MCF7 [1] turned out to be 8.73 µM. Moreover, the figures for the zone of inhibition at 20 µg/disc with Streptomyces [2] and in the assay on Streptomyces [9] were 12 mm and 3 mm, respectively.
`Oc1c(Br)c(Br)c(Br)c(Br)c1Oc1ccc(Br)cc1Br`: in the assay on Streptomyces [6], the zone of inhibition at 5 µg/disc came out at 12 mm. Also, the zone of inhibition at 2.5 µg/disc in the assay with Streptomyces [7] was found to be 12 mm. This compound also came in with a half-maximal inhibitory concentration (IC50) in the assay on MCF7 [1] of 9.48 µM. The zone of inhibition at 20 µg/disc in the assay on Streptomyces [2] is 15 mm. In the assay on Streptomyces [3], the zone of inhibition at 10 µg/disc worked out at 13 mm.
Take `COc1c(O)c(Oc2ccc(Br)cc2Br)c(Br)c(Br)c1Br`: in the assay with Streptomyces [8], the zone of inhibition at 10 µg/disc was determined as 12 mm. The zone of inhibition at 5 µg/disc in the assay with Streptomyces [6] was found to be 11 mm. The zone of inhibition at 2.5 µg/disc in the assay on Streptomyces [7] was found to be 10 mm. Inhibition in the assay on MCF7 [1] was half-maximal at 8.69 µM (IC50). Moreover, in the assay on Streptomyces [9], the zone of inhibition at 20 µg/disc is 12 mm.
As for `Oc1c(Oc2ccc(Br)cc2Br)ccc(Br)c1Br`, the zone of inhibition at 10 µg/disc in the assay with Streptomyces [8] turned out to be 14 mm. Moreover, the zone of inhibition at 5 µg/disc in the assay with Streptomyces [6] is 13 mm. For the same compound, in the assay on Streptomyces [7], the zone of inhibition at 2.5 µg/disc is 10 mm. For the same compound, the IC50 with MCF7 [1] was found to be 7.23 µM. The zone of inhibition at 20 µg/disc with Streptomyces [2] is 13 mm.
Take `Oc1cc(Br)cc(Br)c1Oc1ccc(Br)cc1Br`: the IC50 in the assay on MCF7 [1] amounted to 2.84 µM. The outcome in the assay with MCF7 [10] and with MCF7 [11] was Active. The zone of inhibition at 20 µg/disc in the assay with Streptomyces [2] amounted to 20 mm. Further, the zone of inhibition at 10 µg/disc with Streptomyces [3] was 17 mm. Moreover, the zone of inhibition at 5 µg/disc in the assay on Streptomyces [4] came out at 16 mm. In the assay on Streptomyces [5], the zone of inhibition at 2.5 µg/disc stood at 13 mm.
With `Oc1c(Br)c(Br)cc(Br)c1Oc1ccc(Br)cc1Br`, the zone of inhibition at 10 µg/disc in the assay on Streptomyces [8] is 13 mm. Also, in the assay with Streptomyces [6], the zone of inhibition at 5 µg/disc was determined as 11 mm. In the assay on Streptomyces [7], the zone of inhibition at 2.5 µg/disc amounted to 10 mm. Inhibition in the assay on MCF7 [1] was half-maximal at 7.52 µM (IC50). Moreover, in the assay on Streptomyces [9], the zone of inhibition at 20 µg/disc was 14 mm.
